Calls of active or inactive are those of the source. No cut-off for these calls is given here.
How the values were obtained:
[1] = Intrinsic clearance in rat liver microsomes; type: ADME, Microsome
[2] = Intrinsic clearance in human liver microsomes; type: ADME, Microsome
[3] = target: T1, Tyrosine-protein kinase BTK (Homo sapiens, UniProt Q06187); assay: Inhibition of BTK in human whole blood assessed as reduction in polyclonal anti-IgM antibody/human IL4-stimulated CD69 cell surface expression on B cells incubated for 16 hrs by FACS analysis; type: tissue-based
[4] = target: T1, Tyrosine-protein kinase BTK; assay: Inhibition of full length human unphosphorylated BTK using FITC-Ahx-TSELKKVVALYDYMPMNAND-NH2 as substrate incubated for 60 mins in presence of ATP at Km concentration
[5] = Clearance in Sprague-Dawley rat at 1 mg/kg, iv measured up to 24 hrs by HPLC analysis; type: ADME, organism-based; settings: in vivo
[6] = target: T1, Tyrosine-protein kinase BTK; assay: Inhibition of BTK in vitamin D3 differentiated human THP1 cells assessed as inhibition of FCgammaR-induced IL8 production measured after 24 hrs by immunoblot analysis
[7] = target: T1, Tyrosine-protein kinase BTK; assay: Irreversible inhibition of human BTK kinase domain by LC/MS analysis
Mus musculus [8] = assay: […] activity in ovalbumin-immunized po dosed C57Bl6 mouse assessed as reduction in skin swelling administered 2 h prior to OVA immunization and measured after 5 hrs by caliper method; type: functional, organism-based; settings: dose mg/kg 6-60, time 2.0 hrs
Outline: (§1)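 Mouse reverse passive Arthus reaction: acute FcγR-dependent hypersensitivity induced by intravenous ovalbumin antigen followed by intradermal polyclonal IgG anti-OVA antibody. Single oral dose given 2 h before induction; skin swelling measured 5 h after dosing, compared with vehicle control (SD shown).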

[9] = target: Receptor tyrosine-protein kinase erbB-4 (Homo sapiens, UniProt Q15303); assay: Inhibition of ERBB4 (unknown origin)
[10] = target: Receptor tyrosine-protein kinase erbB-2 (Homo sapiens) (UniProt P04626); assay: Inhibition of ERBB2 (unknown origin)
Rattus norvegicus = assay: (§2) In vivo protein occupancy at BTK in Wistar Han rat spleen at 10 mg/kg, po measured after 5 hrs relative to control; type: functional
Outline: (§3)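 BTK occupancy measured in spleen homogenates of female rats 5 h after a single 10 mg kg^-1 oral dose, relative to the respective vehicle control. Single-animal values, mean ± SD.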

[11] = Clearance in Sprague-Dawley rat at 3 mg/kg, po measured up to 24 hrs by HPLC analysis; type: ADME, organism-based; settings: in vivo
[12] = target: T2, Epidermal growth factor receptor (Homo sapiens, UniProt P00533); assay: Inhibition of EGFR (unknown origin)
[13] = Terminal plasma concentration in ovalbumin-immunized C57Bl6 mouse at 6 mg/kg, po administered 2 h prior to OVA immunization and measured after 5 hrs; type: ADME, organism-based; settings: read-out: Cp(T)
Outline: (§4)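 Terminal blood drug concentrations taken in the mouse reverse passive Arthus study (i.v. OVA plus intradermal IgG anti-OVA), after a single oral dose of 6, 20 or 60 mg/kg given 2 h before induction, sampled 5 h after dosing.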

[14] = Terminal plasma concentration in ovalbumin-immunized C57Bl6 mouse at 60 mg/kg, po administered 2 h prior to OVA immunization and measured after 5 hrs; type: ADME, organism-based; settings: read-out: Cp(T); outline: as §4
[15] = Intrinsic clearance in mouse liver microsomes; type: ADME, Microsome
[16] = Terminal plasma concentration in ovalbumin-immunized C57Bl6 mouse at 20 mg/kg, po administered 2 h prior to OVA immunization and measured after 5 hrs; type: ADME, organism-based; settings: read-out: Cp(T); outline: as §4
[17] = target: T2, Epidermal growth factor receptor; assay: Inhibition of EGF-induced EGFR phosphorylation in human A431 cells preincubated for 24 hrs followed by EGF stimulation and measured after 10 mins by HTRF based immunoassay; type: cell-based
[18] = target: T3, Tyrosine-protein kinase JAK3 (Homo sapiens) (UniProt P52333); assay: Inhibition of JAK3 (unknown origin)
T3 sequence (whole entry): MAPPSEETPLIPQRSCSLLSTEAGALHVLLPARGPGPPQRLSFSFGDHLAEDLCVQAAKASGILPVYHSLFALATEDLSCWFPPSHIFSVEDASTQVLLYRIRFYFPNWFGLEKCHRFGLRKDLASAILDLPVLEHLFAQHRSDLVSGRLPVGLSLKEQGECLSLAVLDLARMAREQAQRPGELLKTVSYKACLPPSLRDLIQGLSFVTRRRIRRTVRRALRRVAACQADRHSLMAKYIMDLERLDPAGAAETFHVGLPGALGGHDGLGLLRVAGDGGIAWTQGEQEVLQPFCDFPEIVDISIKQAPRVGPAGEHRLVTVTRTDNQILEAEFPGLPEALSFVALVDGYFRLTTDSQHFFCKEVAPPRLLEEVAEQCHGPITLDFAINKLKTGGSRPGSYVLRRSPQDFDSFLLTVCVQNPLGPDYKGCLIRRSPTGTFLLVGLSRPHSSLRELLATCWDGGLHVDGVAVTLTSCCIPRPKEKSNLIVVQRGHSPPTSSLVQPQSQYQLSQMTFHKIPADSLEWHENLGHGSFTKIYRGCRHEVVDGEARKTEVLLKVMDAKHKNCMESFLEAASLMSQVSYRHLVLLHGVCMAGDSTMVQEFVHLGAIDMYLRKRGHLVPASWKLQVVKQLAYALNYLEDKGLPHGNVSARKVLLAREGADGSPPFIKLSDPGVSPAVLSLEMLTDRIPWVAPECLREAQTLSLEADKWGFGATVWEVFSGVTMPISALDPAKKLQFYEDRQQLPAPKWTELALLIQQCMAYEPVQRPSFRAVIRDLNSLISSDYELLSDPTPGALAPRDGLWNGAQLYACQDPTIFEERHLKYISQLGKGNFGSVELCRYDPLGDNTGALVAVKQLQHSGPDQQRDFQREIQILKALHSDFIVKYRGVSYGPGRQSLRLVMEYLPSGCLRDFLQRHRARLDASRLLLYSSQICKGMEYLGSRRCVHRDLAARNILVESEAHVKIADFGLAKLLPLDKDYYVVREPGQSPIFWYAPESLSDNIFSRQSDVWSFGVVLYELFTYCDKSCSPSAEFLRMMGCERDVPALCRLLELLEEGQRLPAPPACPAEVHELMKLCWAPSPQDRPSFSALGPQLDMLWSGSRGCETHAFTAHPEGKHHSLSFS

Mus musculus [19] = assay: […] activity in ovalbumin-immunized C57Bl6 mouse assessed as reduction in skin swelling at 60 mg/kg, po administered 2 h prior to OVA immunization and measured after 5 hrs by caliper method relative to control; type: functional; set-up: scale not given: the % may be the effect or the level left; outline: as §1
[20] = Oral bioavailability in Sprague-Dawley rat at 3 mg/kg measured up to 24 hrs by HPLC analysis; type: ADME, organism-based; settings: in vivo
[21] = as §2; type: functional; outline: as §3
Mus musculus [22] = assay: […] activity in ovalbumin-immunized C57Bl6 mouse assessed as reduction in skin swelling at 30 mg/kg, po administered 2 h prior to OVA immunization and measured after 5 hrs by caliper method relative to control; type: functional; set-up: scale not given: the % may be the effect or the level left; outline: as §1
[23] = Terminal plasma concentration in ovalbumin-immunized C57Bl6 mouse at 30 mg/kg, po administered 2 h prior to OVA immunization and measured after 5 hrs; type: ADME, organism-based; settings: read-out: Cp(T)
Outline: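 Mice received a single oral dose 2 h before induction of the reverse passive Arthus reaction, which was intravenous ovalbumin followed by intradermal polyclonal IgG anti-OVA antibody. Terminal blood compound concentration was measured 5 h after dosing and reported in nM.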

T1 sequence (Q06187 whole entry): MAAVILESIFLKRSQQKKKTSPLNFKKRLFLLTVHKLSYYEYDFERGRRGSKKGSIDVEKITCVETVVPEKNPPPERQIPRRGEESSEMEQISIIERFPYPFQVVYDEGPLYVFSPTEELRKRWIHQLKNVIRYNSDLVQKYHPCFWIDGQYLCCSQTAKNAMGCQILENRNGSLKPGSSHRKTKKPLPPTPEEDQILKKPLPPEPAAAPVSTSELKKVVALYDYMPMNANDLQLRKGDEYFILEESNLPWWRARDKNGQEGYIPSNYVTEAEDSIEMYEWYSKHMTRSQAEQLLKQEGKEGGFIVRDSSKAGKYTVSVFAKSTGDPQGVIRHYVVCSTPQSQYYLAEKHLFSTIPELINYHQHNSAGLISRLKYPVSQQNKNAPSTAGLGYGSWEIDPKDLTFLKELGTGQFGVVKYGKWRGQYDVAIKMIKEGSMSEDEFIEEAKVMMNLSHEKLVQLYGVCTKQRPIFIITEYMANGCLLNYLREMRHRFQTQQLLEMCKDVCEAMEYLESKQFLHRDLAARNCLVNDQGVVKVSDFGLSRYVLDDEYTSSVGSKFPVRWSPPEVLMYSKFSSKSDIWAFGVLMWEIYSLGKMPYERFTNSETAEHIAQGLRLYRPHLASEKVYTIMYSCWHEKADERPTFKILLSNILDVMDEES
T2 sequence (P00533 whole entry): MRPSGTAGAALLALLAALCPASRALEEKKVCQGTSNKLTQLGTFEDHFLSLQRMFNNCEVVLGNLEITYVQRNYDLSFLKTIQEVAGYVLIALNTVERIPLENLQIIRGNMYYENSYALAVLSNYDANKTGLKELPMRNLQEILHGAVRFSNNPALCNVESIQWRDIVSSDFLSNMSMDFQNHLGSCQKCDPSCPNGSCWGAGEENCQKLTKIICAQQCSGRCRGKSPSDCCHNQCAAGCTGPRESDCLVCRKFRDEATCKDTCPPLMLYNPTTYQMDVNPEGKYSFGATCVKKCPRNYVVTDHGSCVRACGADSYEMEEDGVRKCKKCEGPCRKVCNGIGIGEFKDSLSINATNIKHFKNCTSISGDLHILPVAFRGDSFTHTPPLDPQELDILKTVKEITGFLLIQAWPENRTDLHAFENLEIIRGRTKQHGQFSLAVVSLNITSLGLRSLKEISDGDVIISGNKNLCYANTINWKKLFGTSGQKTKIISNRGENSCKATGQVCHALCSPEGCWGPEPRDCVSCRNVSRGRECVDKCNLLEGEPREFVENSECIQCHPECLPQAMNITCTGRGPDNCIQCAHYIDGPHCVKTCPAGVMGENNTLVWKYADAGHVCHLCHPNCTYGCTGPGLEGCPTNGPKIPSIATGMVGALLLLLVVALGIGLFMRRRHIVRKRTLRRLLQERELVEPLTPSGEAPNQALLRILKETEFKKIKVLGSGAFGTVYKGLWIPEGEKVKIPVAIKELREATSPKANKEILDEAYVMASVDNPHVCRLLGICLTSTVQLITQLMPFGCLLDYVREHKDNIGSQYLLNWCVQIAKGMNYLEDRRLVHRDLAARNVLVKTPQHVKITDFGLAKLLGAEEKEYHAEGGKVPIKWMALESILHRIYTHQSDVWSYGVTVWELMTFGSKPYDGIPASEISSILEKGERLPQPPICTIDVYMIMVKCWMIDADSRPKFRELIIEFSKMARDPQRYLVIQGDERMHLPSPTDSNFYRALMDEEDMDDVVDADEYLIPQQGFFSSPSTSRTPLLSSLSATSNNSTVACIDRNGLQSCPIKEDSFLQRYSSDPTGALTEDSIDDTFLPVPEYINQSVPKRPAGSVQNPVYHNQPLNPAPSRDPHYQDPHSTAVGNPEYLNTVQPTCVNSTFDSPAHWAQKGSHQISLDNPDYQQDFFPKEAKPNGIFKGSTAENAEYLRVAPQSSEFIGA
Chain of Receptor tyrosine-protein kinase erbB-4 (Q15303 whole entry): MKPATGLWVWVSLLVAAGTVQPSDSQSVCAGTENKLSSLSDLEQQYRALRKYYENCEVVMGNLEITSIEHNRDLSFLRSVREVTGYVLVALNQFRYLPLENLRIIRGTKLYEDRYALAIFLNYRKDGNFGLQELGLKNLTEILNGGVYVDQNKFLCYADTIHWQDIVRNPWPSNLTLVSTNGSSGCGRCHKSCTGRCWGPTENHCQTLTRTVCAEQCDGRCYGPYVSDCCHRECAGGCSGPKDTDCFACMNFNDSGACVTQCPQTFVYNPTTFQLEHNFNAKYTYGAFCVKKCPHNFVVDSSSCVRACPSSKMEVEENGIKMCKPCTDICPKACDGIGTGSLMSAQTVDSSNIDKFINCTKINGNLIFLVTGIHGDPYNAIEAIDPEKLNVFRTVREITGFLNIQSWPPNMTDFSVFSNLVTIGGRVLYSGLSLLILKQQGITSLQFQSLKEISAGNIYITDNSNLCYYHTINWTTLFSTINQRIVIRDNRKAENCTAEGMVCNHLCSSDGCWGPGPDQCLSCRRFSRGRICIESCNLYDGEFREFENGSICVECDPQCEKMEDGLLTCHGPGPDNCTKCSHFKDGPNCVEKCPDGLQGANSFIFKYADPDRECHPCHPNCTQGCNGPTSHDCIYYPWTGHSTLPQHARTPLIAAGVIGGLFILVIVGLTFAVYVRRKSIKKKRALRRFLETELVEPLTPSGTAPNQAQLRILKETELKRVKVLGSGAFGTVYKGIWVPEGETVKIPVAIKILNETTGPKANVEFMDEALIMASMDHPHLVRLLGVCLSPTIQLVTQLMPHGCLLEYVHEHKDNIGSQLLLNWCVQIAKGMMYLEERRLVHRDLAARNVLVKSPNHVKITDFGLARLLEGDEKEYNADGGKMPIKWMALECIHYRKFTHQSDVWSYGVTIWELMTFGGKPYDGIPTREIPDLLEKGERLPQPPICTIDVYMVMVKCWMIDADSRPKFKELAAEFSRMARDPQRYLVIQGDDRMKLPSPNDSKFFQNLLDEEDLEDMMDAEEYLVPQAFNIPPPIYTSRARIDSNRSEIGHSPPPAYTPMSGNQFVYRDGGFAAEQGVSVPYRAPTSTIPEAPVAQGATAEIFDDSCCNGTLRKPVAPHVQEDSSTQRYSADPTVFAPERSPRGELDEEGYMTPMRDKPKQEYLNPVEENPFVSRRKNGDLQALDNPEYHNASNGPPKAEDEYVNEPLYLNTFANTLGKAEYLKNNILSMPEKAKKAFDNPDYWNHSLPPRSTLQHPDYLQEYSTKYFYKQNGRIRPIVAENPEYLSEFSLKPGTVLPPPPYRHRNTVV
Chain of Receptor tyrosine-protein kinase erbB-2 (Homo sapiens) (P04626 whole entry): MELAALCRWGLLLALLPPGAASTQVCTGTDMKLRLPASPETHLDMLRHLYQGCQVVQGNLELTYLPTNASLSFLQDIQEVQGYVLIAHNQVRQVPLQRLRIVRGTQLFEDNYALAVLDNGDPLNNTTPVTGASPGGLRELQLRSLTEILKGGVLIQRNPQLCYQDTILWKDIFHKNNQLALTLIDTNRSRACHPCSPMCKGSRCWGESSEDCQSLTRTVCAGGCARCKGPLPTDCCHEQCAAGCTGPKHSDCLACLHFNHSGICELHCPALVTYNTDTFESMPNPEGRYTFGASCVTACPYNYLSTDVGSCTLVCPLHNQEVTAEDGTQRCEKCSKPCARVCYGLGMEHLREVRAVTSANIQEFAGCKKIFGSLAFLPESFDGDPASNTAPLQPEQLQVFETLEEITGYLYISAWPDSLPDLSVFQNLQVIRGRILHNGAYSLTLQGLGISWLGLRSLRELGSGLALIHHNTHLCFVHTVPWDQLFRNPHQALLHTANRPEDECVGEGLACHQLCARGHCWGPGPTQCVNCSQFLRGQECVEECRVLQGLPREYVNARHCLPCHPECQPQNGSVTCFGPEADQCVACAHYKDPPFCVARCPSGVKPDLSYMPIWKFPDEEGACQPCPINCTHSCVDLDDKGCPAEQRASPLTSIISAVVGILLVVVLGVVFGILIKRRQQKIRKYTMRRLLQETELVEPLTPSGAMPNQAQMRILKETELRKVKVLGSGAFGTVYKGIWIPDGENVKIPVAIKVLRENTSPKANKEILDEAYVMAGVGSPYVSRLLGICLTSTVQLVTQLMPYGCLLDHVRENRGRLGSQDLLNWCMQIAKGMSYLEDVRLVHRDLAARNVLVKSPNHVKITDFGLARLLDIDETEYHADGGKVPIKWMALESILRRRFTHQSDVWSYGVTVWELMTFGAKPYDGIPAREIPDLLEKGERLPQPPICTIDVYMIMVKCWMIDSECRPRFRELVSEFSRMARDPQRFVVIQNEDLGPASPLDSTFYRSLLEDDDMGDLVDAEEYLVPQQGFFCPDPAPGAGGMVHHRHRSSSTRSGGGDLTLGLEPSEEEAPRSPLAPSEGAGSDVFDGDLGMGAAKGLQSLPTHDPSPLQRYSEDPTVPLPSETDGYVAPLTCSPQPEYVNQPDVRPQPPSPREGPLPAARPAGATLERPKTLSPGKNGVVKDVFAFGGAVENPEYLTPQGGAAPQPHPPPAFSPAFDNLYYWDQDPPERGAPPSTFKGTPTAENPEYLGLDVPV

Row | Compound | Intrinsic clearance (CLint) [1] | Intrinsic clearance (CLint) [2] | IC50 [3] | IC50 [4] | clearance [5] | Activity [21] | further results
1 | C=CC(=O)N1CC(O)(c2c[nH]c3ncnc(-c4cc(F)cc(NC(=O)c5ccc(C6CC6)cc5)c4C)c23)C1 | 41 µL/min/mg | 3 µL/min/mg | 0.303 µM | 0.0014 µM | 11 L/h/kg | – | –
2 | CCC(=O)N(C)Cc1c[nH]c2ncnc(-c3cccc(NC(=O)c4ccc(C(C)(C)C)cc4)c3C)c12 | – | – | – | 3.9 µM | – | – | –
3 | C=CC(=O)N(C)Cc1c[nH]c2ncnc(-c3cccc(NC(=O)c4ccc(C(C)(C)C)cc4)c3C)c12 | 693 µL/min/mg | > 700 µL/min/mg | 0.934 µM | – | – | – | IC50 [6]: 0.08 µM; inhibition [7]: Active; Activity (Mus musculus [8]): Dose-dependent effect; IC50 [9]: > 10 µM; inhibition [10]: inactive; Activity (Rattus norvegicus): inactive; CL/F [11]: > 18 L/h/kg; IC50 [12]: > 10 µM; concentration at 2 h [13]: 0.004 µM; concentration at 2 h [14]: 0.118 µM; CLH [15]: 554 µL/min/mg; concentration at 2 h [16]: 0.014 µM; IC50 [17]: > 8 µM; inhibition [18]: inactive; Activity (Mus musculus [19]): 65%; bioavailability [20]: 2%
4 | C=CC(=O)N1CCC(c2c[nH]c3ncnc(-c4cc(F)cc(NC(=O)c5ccc(C6CC6)cc5)c4C)c23)CC1 | 578 µL/min/mg | 126 µL/min/mg | 0.019 µM | 0.001 µM | – | – | –
5 | C=CC(=O)N(C)C(=O)Cc1c[nH]c2ncnc(-c3cc(F)cc(NC(=O)c4ccc(C5CC5)cc4)c3C)c12 | 98 µL/min/mg | 39 µL/min/mg | 0.016 µM | 0.0012 µM | 18 L/h/kg | 44% | –
6 | C=CC(=O)N1CCC[C@@H](n2nc(-c3ccc(Oc4ccccc4)cc3)c3c(N)ncnc32)C1 [IBRUTINIB] | – | – | – | – | – | 93% | Activity (Mus musculus [22]): 84%; concentration at 2 h [23]: 0.187 µM
7 | C=CC(=O)N(C)Cc1c[nH]c2ncnc(-c3cc(F)cc(NC(=O)c4ccc(C5CC5)cc4)c3C)c12 | > 700 µL/min/mg | 308 µL/min/mg | 1.26 µM | 0.026 µM | – | – | –
8 | C=CC(=O)N(C)Cc1c[nH]c2ncnc(-c3cccc(NC(=O)c4ccc(C5CC5)cc4)c3C)c12 | 578 µL/min/mg | 252 µL/min/mg | 7.47 µM | 0.19 µM | – | – | –

Second part, led by results:

Row | Intrinsic clearance (CLint) [1] | Intrinsic clearance (CLint) [2] | IC50 [3] | IC50 [4] | clearance [5] | Compound | Activity [21] | further results
9 | 127 µL/min/mg | 459 µL/min/mg | 0.066 µM | 0.006 µM | > 18 L/h/kg | C/C=C/C(=O)N1CC=C(c2c[nH]c3ncnc(-c4cc(F)cc(NC(=O)c5ccc(C6CC6)cc5)c4C)c23)CC1 | 70% | –
10 | 171 µL/min/mg | 111 µL/min/mg | 0.225 µM | 0.005 µM | – | C=CC(=O)N1CCC(c2c[nH]c3ncnc(-c4cc(F)cc(NC(=O)c5ccc(C6CC6)cc5)c4C)c23)C1 (stereo not given) | – | –
11 | > 700 µL/min/mg | 603 µL/min/mg | 8 µM | 0.39 µM | – | C=CC(=O)N1CCCC(c2c[nH]c3ncnc(-c4cc(F)cc(NC(=O)c5ccc(C6CC6)cc5)c4C)c23)C1 (stereo not given) | – | –
12 | 408 µL/min/mg | 660 µL/min/mg | – | – | > 18 L/h/kg | C=CC(=O)N1CC=C(c2c[nH]c3ncnc(-c4cc(F)cc(NC(=O)c5ccc(C6CC6)cc5)c4C)c23)CC1 | 96% | –
13 | 628 µL/min/mg | > 700 µL/min/mg | 0.026 µM | 0.0006 µM | 10.6 L/h/kg | Cc1c(NC(=O)c2ccc(C3CC3)cc2)cc(F)cc1-c1ncnc2[nH]cc(C3=CCN(C(=O)/C=C/CN4CCCC4)CC3)c12 | – | Activity (Rattus norvegicus): inactive

Reference: ChEMBL document CHEMBL4665670 (ACS Med Chem Lett, 2019)
